Tests used:
HPAC = assay: Cytotoxicity against human HPAC cell line; format: functional, cell-based
How it was run: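 Human pancreatic ductal carcinoma HPAC cells grown in 1:1 DMEM/Ham's F-12 with 10% FBS at 37 °C, seeded at 2 × 10^3 cells/well. After 24 h, compounds were added from DMSO stocks (final DMSO 0.1%) for 72 h. WST-1 was then added for 3 h at 37 °C and absorbance read at 450 nm.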

Mus musculus [1] = assay: Toxicity in BALB/c mouse at 0.5 mg/kg, ip; format: organism-based; parameters: dose 0.5 mg/kg, route intraperitoneal; conditions: in vivo
Mus musculus [2] = assay: Hepatic toxicity in BALB/c mouse at 0.5 mg/kg, ip; format: organism-based; parameters: dose 0.5 mg/kg, route intraperitoneal; conditions: in vivo

`CCC(=C/[C@H](C)C/C=C/C(C)=C/[C@@H](CO)C(=O)[C@@H](C)[C@H](O)[C@@H](C)C/C(C)=C/C(=O)O)/C=C/[C@H]1CC(C)=CC(=O)O1` was tested, and the IC50 (HPAC) was 0.309 nM, the Activity (Mus musculus [1]) was “Non-toxic” and the Activity (Mus musculus [2]) was “Non-toxic”.

Source: ChEMBL document CHEMBL1148497 (Bioorg Med Chem Lett, 2006)
